Measured values taken from ChEMBL document CHEMBL4330087, “Synthesis, antimicrobial activity, attenuation of aminoglycoside resistance in MRSA, and ribosomal A-site binding of pyrene-neomycin conjugates” (Eur J Med Chem, 2019).
≈ marks a conversion by molar mass, not a printed value. Calls of active or inactive are those of the source. The rule behind the calls is not given here.

Key:
Staphylococcus aureus [1] = assay: Antibacterial activity against NEO-sensitive Staphylococcus aureus 25923 after 15 to 20 hrs by CLSI protocol based microdilution assay; assay type: functional
Summary of the method: (§1)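 CLSI broth microdilution on exponential-phase bacteria at ~3×10^5 cells/mL in cation-adjusted Mueller-Hinton broth. Serial 2-fold dilutions gave final concentrations of 50 to 0.78 μM; compound stocks were 10× in 10% DMSO. Incubated at 37 °C for 15-20 h, growth read at A595. Percent inhibition averaged over triplicates; MIC in μM.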

Ribosomal RNA A-site [2] = assay: Displacement of F-NEO from Escherichia coli rRNA-A site after 10 to 20 mins by fluorescence assay; assay type: nucleic-acid assay
Summary of the method: (§2)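 A 100 nM F-NEO:A-site RNA complex in 10 mM HEPES, 50 mM NaCl, 0.04 mM EDTA, pH 7.0 was titrated with 2-fold dilutions of ligand from 20 to 0.009 μM, or from 60 or 40 μM for weaker ligands. Incubated 10-20 min at room temperature, fluorescence read at ex 485/em 525 nm. IC50 from dose-response curve fit.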

Ribosomal RNA A-site [3] = assay: Displacement of F-NEO from human cytosolic rRNA-A site after 10 to 20 mins by fluorescence assay; assay type: nucleic-acid assay; summary of the method: as §2
Staphylococcus aureus [4] = assay: Antibacterial activity against NEO-sensitive Staphylococcus aureus harboring NorA mutant after 15 to 20 hrs by CLSI protocol based microdilution assay; assay type: functional; summary of the method: as §1
[5] = system: Staphylococcus epidermidis; assay: Antibacterial activity against NEO-sensitive Staphylococcus epidermidis 12384 after 15 to 20 hrs by CLSI protocol based microdilution assay; assay type: functional; summary of the method: as §1
Staphylococcus aureus [6] = assay: Antibacterial activity against methicillin-resistant Staphylococcus aureus 33591 after 15 to 20 hrs by CLSI protocol based microdilution assay; assay type: functional; summary of the method: as §1
Staphylococcus aureus [7] = assay: Antibacterial activity against methicillin-resistant Staphylococcus aureus A960649 after 15 to 20 hrs by CLSI protocol based microdilution assay; assay type: functional; summary of the method: as §1
Staphylococcus aureus [8] = assay: Antibacterial activity against methicillin-resistant Staphylococcus aureus SU-5 after 15 to 20 hrs by CLSI protocol based microdilution assay; assay type: functional; summary of the method: as §1
Staphylococcus aureus [9] = assay: Antibacterial activity against methicillin-resistant Staphylococcus aureus M0602 after 15 to 20 hrs by CLSI protocol based microdilution assay; assay type: functional; summary of the method: as §1
Streptococcus pyogenes = assay: Antibacterial activity against NEO-resistant Streptococcus pyogenes C203 after 15 to 20 hrs by CLSI protocol based microdilution assay; assay type: functional; summary of the method: as §1
Bacillus anthracis = assay: Antibacterial activity against NEO-sensitive Bacillus anthracis BA852 after 15 to 20 hrs by CLSI protocol based microdilution assay; assay type: functional; summary of the method: as §1
[10] = system: Mycolicibacterium smegmatis; assay: Antibacterial activity against NEO-sensitive Mycobacterium smegmatis after 15 to 20 hrs by CLSI protocol based microdilution assay; assay type: functional; summary of the method: as §1
Escherichia coli [11] = assay: Antibacterial activity against NEO-sensitive Escherichia coli ATCC 25922 after 15 to 20 hrs by CLSI protocol based microdilution assay; assay type: functional; summary of the method: as §1
Escherichia coli [12] = assay: Antibacterial activity against NEO-sensitive Escherichia coli harboring TolC mutant after 15 to 20 hrs by CLSI protocol based microdilution assay; assay type: functional; summary of the method: as §1
Escherichia coli [13] = assay: Antibacterial activity against multidrug-resistant Escherichia coli H4H after 15 to 20 hrs by CLSI protocol based microdilution assay; assay type: functional; summary of the method: as §1
Staphylococcus aureus [14] = assay: Antibacterial activity against NEO-sensitive Staphylococcus aureus C2 after 15 to 20 hrs by CLSI protocol based microdilution assay; assay type: functional
Summary of the method: (§3)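 CLSI broth microdilution MIC in triplicate on exponential-phase cells, ~3×10^5 cells per mL in cation-adjusted Mueller-Hinton broth. Compound was added from 10× stocks in 10% DMSO as serial 2-fold dilutions, final 50 to 0.78 μM. Plates were incubated at 37 °C, humidified, 15-20 h. Growth was read as absorbance at 595 nm, and percent inhibition was averaged over triplicates.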

Staphylococcus aureus [15] = assay: Antibacterial activity against NEO-sensitive Staphylococcus aureus C1 after 15 to 20 hrs by CLSI protocol based microdilution assay; assay type: functional; summary of the method: as §3
Staphylococcus aureus [16] = assay: Antibacterial activity against NEO-sensitive Staphylococcus aureus NRS77 after 15 to 20 hrs by CLSI protocol based microdilution assay; assay type: functional; summary of the method: as §3
Staphylococcus aureus [17] = assay: Antibacterial activity against NEO-sensitive Staphylococcus aureus 6538 after 15 to 20 hrs by CLSI protocol based microdilution assay; assay type: functional; summary of the method: as §3
Ribosomal RNA A-site [18] = assay: Binding affinity to rRNA-A site in human MDA-MB-231 cells assessed as inhibition of protein translation; assay type: cell-based
[19] = Toxicity in Caenorhabditis elegans infected with methicillin-resistant Staphylococcus aureus assessed as effect on nematode larvae viability by measuring decrease in formazan production at 6.25 to 50 uM after 24 hrs by MTT assay relative to control
[20] = Toxicity in Caenorhabditis elegans infected with methicillin-resistant Staphylococcus aureus assessed as effect on nematode larvae viability by measuring decrease in formazan production at 3.13 to 1.56 uM after 24 hrs by MTT assay

In the case of `NC[C@@H]1O[C@H](O[C@H]2[C@@H](O)[C@H](O[C@@H]3[C@@H](O)[C@H](N)C[C@H](N)[C@H]3O[C@H]3O[C@H](CN)[C@@H](O)[C@H](O)[C@H]3N)O[C@@H]2CO)[C@H](N)[C@@H](O)[C@@H]1O` [FRAMYCETIN], the MIC (Staphylococcus aureus [1]) is reported as 1.56 µM (≈ 0.959 µg/mL), the IC50 (Ribosomal RNA A-site [2]) is reported as 0.087 µM and the IC50 (Ribosomal RNA A-site [3]) is reported as 0.076 µM. The MIC (Staphylococcus aureus [4]) was 1.56 µM (≈ 0.959 µg/mL), the MIC [5] was 1.56 µM (≈ 0.959 µg/mL) and the MIC (Staphylococcus aureus [6]) was 400 µM (≈ 246 µg/mL). The MIC (Staphylococcus aureus [7]) was 100 µM (≈ 61.5 µg/mL), the MIC (Staphylococcus aureus [8]) was 200 to 400 µM (≈ 123 to 246 µg/mL) and the MIC (Staphylococcus aureus [9]) was over 400 µM. For the same molecule, the MIC (Streptococcus pyogenes) was “inactive”, the MIC (Bacillus anthracis) was 1.56 µM (≈ 0.959 µg/mL) and the MIC [10] was 0.78 µM (≈ 0.479 µg/mL). The MIC (Escherichia coli [11]) was 3.13 µM (≈ 1.92 µg/mL), the MIC (Escherichia coli [12]) was 1.56 µM (≈ 0.959 µg/mL) and the MIC (Escherichia coli [13]) was 400 µM (≈ 246 µg/mL). For the same molecule, the MIC (Staphylococcus aureus [14]) was 6.3 µM (≈ 3.87 µg/mL), the MIC (Staphylococcus aureus [15]) was 3.2 µM (≈ 1.97 µg/mL) and the MIC (Staphylococcus aureus [16]) was 1.6 µM (≈ 0.983 µg/mL). The MIC (Staphylococcus aureus [17]) was 3.2 µM (≈ 1.97 µg/mL), the IC50 (Ribosomal RNA A-site [18]) was 0.139 µM and the Activity [19] was 50 to 75%. For the same molecule, the Activity [20] was “Non-Toxic”.
